# Source: ChEMBL document CHEMBL1649446, “Comparative antipneumococcal activities of sulopenem and other drugs” (2009)
# Experiments:
# Assay type in all cases: functional
# Streptococcus pneumoniae [1] = assay: Antimicrobial activity against penicillin-resistant Streptococcus pneumoniae by agar dilution method
# Outline: (§1)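 Agar dilution MIC on Mueller-Hinton agar with 5% sheep blood, inocula 10^4 CFU/spot; amoxicillin-clavulanate combined 1:2; S. pneumoniae ATCC 49619 quality control each run.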
# Streptococcus pneumoniae [2] = assay: Antimicrobial activity against penicillin-intermediate Streptococcus pneumoniae by agar dilution method
# Streptococcus pneumoniae [3] = assay: Antimicrobial activity against Streptococcus pneumoniae 19A by agar dilution method; outline: as §1
# Streptococcus pneumoniae [4] = assay: Antimicrobial activity against penicillin-susceptible Streptococcus pneumoniae by agar dilution method
# Streptococcus pneumoniae [5] = assay: Antimicrobial activity against Streptococcus pneumoniae 10 by time-kill analysis
# Outline: (§2)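 Time-kill in cation-adjusted Mueller-Hinton broth with 5% lysed horse blood; inocula 5 × 105 to 5 × 10^6 CFU/ml; drugs at MIC, 2× and 4× MIC; 35°C shaking water bath; viable counts at 0, 3, 6, 12, 24 h. Bactericidal = ≥3 log10 CFU/ml (99.9%) drop from original inoculum; 90%/99%/99.9% killing scored per strain.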
# Streptococcus pneumoniae [6] = assay: Antimicrobial activity against Streptococcus pneumoniae 12 by time-kill analysis; outline: as §2
# Streptococcus pneumoniae [7] = assay: Antimicrobial activity against Streptococcus pneumoniae 8 by time-kill analysis; outline: as §2
# Streptococcus pneumoniae [8] = assay: Antimicrobial activity against Streptococcus pneumoniae 2 by time-kill analysis; outline: as §2
# Streptococcus pneumoniae [9] = assay: Antimicrobial activity against Streptococcus pneumoniae 3 by time-kill analysis; outline: as §2
# Streptococcus pneumoniae [10] = assay: Antimicrobial activity against Streptococcus pneumoniae 9 by time-kill analysis
# Outline: as §2, with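 “12 and” for “12,”, “if” for “=”, “reduction” for “drop”, “90% and 99%” for “90%/99%/99.9%”, “also scored.” for “scored per strain.”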
# Streptococcus pneumoniae [11] = assay: Antimicrobial activity against Streptococcus pneumoniae isolate 2686 by agar dilution method; outline: as §1
# Streptococcus pneumoniae [12] = assay: Antimicrobial activity against Streptococcus pneumoniae isolate 33 by agar dilution method; outline: as §1
# Streptococcus pneumoniae [13] = assay: Antimicrobial activity against Streptococcus pneumoniae isolate 2617 by agar dilution method; outline: as §1
# Streptococcus pneumoniae [14] = assay: Antimicrobial activity against Streptococcus pneumoniae isolate 3275 by agar dilution method; outline: as §1
# Streptococcus pneumoniae [15] = assay: Antimicrobial activity against Streptococcus pneumoniae isolate 3481 by agar dilution method; outline: as §1
# Streptococcus pneumoniae [16] = assay: Antimicrobial activity against Streptococcus pneumoniae isolate 2880 by agar dilution method; outline: as §1
# Streptococcus pneumoniae [17] = assay: Antimicrobial activity against Streptococcus pneumoniae isolate 1055 by agar dilution method
# Streptococcus pneumoniae [18] = assay: Antimicrobial activity against Streptococcus pneumoniae isolate 2874 by agar dilution method; outline: as §1
# Streptococcus pneumoniae [19] = assay: Antimicrobial activity against Streptococcus pneumoniae isolate 2688 by agar dilution method; outline: as §1
# Streptococcus pneumoniae [20] = assay: Antimicrobial activity against Streptococcus pneumoniae isolate 1564 by agar dilution method
# Streptococcus pneumoniae [21] = assay: Antimicrobial activity against Streptococcus pneumoniae isolate 1146 by agar dilution method; outline: as §1
# Streptococcus pneumoniae [22] = assay: Antimicrobial activity against Streptococcus pneumoniae isolate 3458 by agar dilution method
# Streptococcus pneumoniae [23] = assay: Antimicrobial activity against Streptococcus pneumoniae 1 by time-kill analysis
# Outline: as §2, with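 “12 and” for “12,”, “if” for “=”, “reduction” for “drop”, “90% and 99%” for “90%/99%/99.9%”, “also scored.” for “scored per strain.”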
# Streptococcus pneumoniae [24] = assay: Antimicrobial activity against Streptococcus pneumoniae isolate 3681 by agar dilution method; outline: as §1
# Streptococcus pneumoniae [25] = assay: Antimicrobial activity against Streptococcus pneumoniae isolate 3346 by agar dilution method
# Streptococcus pneumoniae [26] = assay: Antimicrobial activity against Streptococcus pneumoniae isolate 1384 by agar dilution method; outline: as §1
# Streptococcus pneumoniae [27] = assay: Antimicrobial activity against Streptococcus pneumoniae isolate 4747 by agar dilution method; outline: as §1
# Streptococcus pneumoniae [28] = assay: Antimicrobial activity against Streptococcus pneumoniae isolate 1147 by agar dilution method; outline: as §1
# Streptococcus pneumoniae [29] = assay: Antimicrobial activity against Streptococcus pneumoniae isolate 37 by agar dilution method; outline: as §1
# Streptococcus pneumoniae [30] = assay: Antimicrobial activity against Streptococcus pneumoniae isolate 3260 by agar dilution method
# Streptococcus pneumoniae [31] = assay: Antimicrobial activity against Streptococcus pneumoniae isolate 24 by agar dilution method
# Streptococcus pneumoniae [32] = assay: Antimicrobial activity against Streptococcus pneumoniae 6 by time-kill analysis; outline: as §2
# Streptococcus pneumoniae [33] = assay: Antimicrobial activity against Streptococcus pneumoniae isolate 3412 by agar dilution method; outline: as §1
# Streptococcus pneumoniae [34] = assay: Antimicrobial activity against Streptococcus pneumoniae isolate 3791 by agar dilution method; outline: as §1
# Streptococcus pneumoniae [35] = assay: Antimicrobial activity against Streptococcus pneumoniae 11 by time-kill analysis; outline: as §2
# Streptococcus pneumoniae [36] = assay: Antimicrobial activity against Streptococcus pneumoniae isolate 1397 by agar dilution method; outline: as §1
# Streptococcus pneumoniae [37] = assay: Antimicrobial activity against Streptococcus pneumoniae isolate 1424 by agar dilution method; outline: as §1
# Streptococcus pneumoniae [38] = assay: Antimicrobial activity against Streptococcus pneumoniae 5 by time-kill analysis
# Outline: as §2, with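 “12 and” for “12,”, “if” for “=”, “reduction” for “drop”, “90% and 99%” for “90%/99%/99.9%”, “also scored.” for “scored per strain.”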
# Streptococcus pneumoniae [39] = assay: Antimicrobial activity against Streptococcus pneumoniae 4 by time-kill analysis; outline: as §2
# Streptococcus pneumoniae [40] = assay: Antimicrobial activity against Streptococcus pneumoniae 7 by time-kill analysis; outline: as §2
# Streptococcus pneumoniae [41] = assay: Antimicrobial activity against Streptococcus pneumoniae isolate 3282 by agar dilution method
# Streptococcus pneumoniae [42] = assay: Antimicrobial activity against Streptococcus pneumoniae isolate 3587 by agar dilution method
# Streptococcus pneumoniae [43] = assay: Antimicrobial activity against Streptococcus pneumoniae isolate 4755 by agar dilution method; outline: as §1
# Streptococcus pneumoniae [44] = assay: Antimicrobial activity against Streptococcus pneumoniae isolate 3263 by agar dilution method
# Streptococcus pneumoniae [45] = assay: Antimicrobial activity against Streptococcus pneumoniae isolate 1394 by agar dilution method
# Streptococcus pneumoniae [46] = assay: Antimicrobial activity against Streptococcus pneumoniae isolate 3455 by agar dilution method
# Streptococcus pneumoniae [47] = assay: Antimicrobial activity against Streptococcus pneumoniae isolate 3374 by agar dilution method; outline: as §1
compound,measurement,setting,value
C[C@H]1COc2c(N3CCN(C)CC3)c(F)cc3c(=O)c(C(=O)O)cn1c23.C[C@H]1COc2c(N3CCN(C)CC3)c(F)cc3c(=O)c(C(=O)O)cn1c23.O [LEVOFLOXACIN],MIC50,Streptococcus pneumoniae [1],1 µg/mL
same,MIC90,Streptococcus pneumoniae [1],4 µg/mL
same,MIC50,Streptococcus pneumoniae [2],1 µg/mL
same,MIC90,Streptococcus pneumoniae [2],2 µg/mL
same,MIC50,Streptococcus pneumoniae [3],2 µg/mL
same,MIC90,Streptococcus pneumoniae [3],2 µg/mL
same,MIC50,Streptococcus pneumoniae [4],1 µg/mL
same,MIC90,Streptococcus pneumoniae [4],16 µg/mL
C[C@@H](O)[C@H]1C(=O)N2C(C(=O)O)=C(S[C@@H]3CN[C@H](C(=O)N(C)C)C3)[C@H](C)[C@H]12 [MEROPENEM],MIC,Streptococcus pneumoniae [5],0.06 µg/mL
same,MIC,Streptococcus pneumoniae [6],0.5 µg/mL
same,MIC,Streptococcus pneumoniae [7],1 µg/mL
same,MIC,Streptococcus pneumoniae [8],0.008 µg/mL
same,MIC,Streptococcus pneumoniae [9],0.25 µg/mL
same,MIC,Streptococcus pneumoniae [10],0.12 µg/mL
same,MIC,Streptococcus pneumoniae [11],0.5 µg/mL
same,MIC50,Streptococcus pneumoniae [1],0.5 µg/mL
same,MIC90,Streptococcus pneumoniae [1],0.5 µg/mL
same,MIC,Streptococcus pneumoniae [12],1 µg/mL
same,MIC,Streptococcus pneumoniae [13],0.25 µg/mL
same,MIC,Streptococcus pneumoniae [14],0.125 µg/mL
same,MIC,Streptococcus pneumoniae [15],0.25 µg/mL
same,MIC,Streptococcus pneumoniae [16],0.5 µg/mL
same,MIC50,Streptococcus pneumoniae [2],0.06 µg/mL
same,MIC90,Streptococcus pneumoniae [2],0.25 µg/mL
same,MIC,Streptococcus pneumoniae [17],0.5 µg/mL
same,MIC50,Streptococcus pneumoniae [3],1 µg/mL
same,MIC90,Streptococcus pneumoniae [3],1 µg/mL
same,MIC,Streptococcus pneumoniae [18],1 µg/mL
same,MIC,Streptococcus pneumoniae [19],0.5 µg/mL
same,MIC,Streptococcus pneumoniae [20],0.125 µg/mL
same,MIC,Streptococcus pneumoniae [21],1 µg/mL
same,MIC,Streptococcus pneumoniae [22],1 µg/mL
same,MIC,Streptococcus pneumoniae [23],0.016 µg/mL
same,MIC,Streptococcus pneumoniae [24],0.25 µg/mL
same,MIC,Streptococcus pneumoniae [25],0.25 µg/mL
same,MIC,Streptococcus pneumoniae [26],0.25 µg/mL
same,MIC,Streptococcus pneumoniae [27],0.25 µg/mL
same,MIC,Streptococcus pneumoniae [28],2 µg/mL
same,MIC,Streptococcus pneumoniae [29],1 µg/mL
same,MIC,Streptococcus pneumoniae [30],0.25 µg/mL
same,MIC,Streptococcus pneumoniae [31],0.5 µg/mL
same,MIC,Streptococcus pneumoniae [32],0.12 µg/mL
same,MIC,Streptococcus pneumoniae [33],0.25 µg/mL
same,MIC50,Streptococcus pneumoniae [4],0.016 µg/mL
same,MIC90,Streptococcus pneumoniae [4],0.016 µg/mL
same,MIC,Streptococcus pneumoniae [34],0.25 µg/mL
same,MIC,Streptococcus pneumoniae [35],1 µg/mL
same,MIC,Streptococcus pneumoniae [36],0.5 µg/mL
same,MIC,Streptococcus pneumoniae [37],0.5 µg/mL
same,MIC,Streptococcus pneumoniae [38],2 µg/mL
same,MIC,Streptococcus pneumoniae [39],0.5 µg/mL
same,MIC,Streptococcus pneumoniae [40],1 µg/mL
same,MIC,Streptococcus pneumoniae [41],0.25 µg/mL
same,MIC,Streptococcus pneumoniae [42],0.5 µg/mL
same,MIC,Streptococcus pneumoniae [43],0.25 µg/mL
same,MIC,Streptococcus pneumoniae [44],0.25 µg/mL
same,MIC,Streptococcus pneumoniae [45],0.5 µg/mL
same,MIC,Streptococcus pneumoniae [46],1 µg/mL
same,MIC,Streptococcus pneumoniae [47],0.25 µg/mL
CC[C@H]1OC(=O)[C@H](C)[C@@H](O[C@H]2C[C@@](C)(OC)[C@@H](O)[C@H](C)O2)[C@H](C)[C@@H](O[C@@H]2O[C@H](C)C[C@H](N(C)C)[C@H]2O)[C@](C)(OC)C[C@@H](C)C(=O)[C@H](C)[C@@H](O)[C@]1(C)O [CLARITHROMYCIN],MIC,Streptococcus pneumoniae [11],16 µg/mL
same,MIC50,Streptococcus pneumoniae [1],0.06 µg/mL
same,MIC,Streptococcus pneumoniae [12],0.03 µg/mL
same,MIC,Streptococcus pneumoniae [13],0.03 µg/mL
same,MIC,Streptococcus pneumoniae [14],> 64 µg/mL
same,MIC,Streptococcus pneumoniae [15],> 64 µg/mL
same,MIC,Streptococcus pneumoniae [16],8 µg/mL
same,MIC50,Streptococcus pneumoniae [2],1 µg/mL
same,MIC90,Streptococcus pneumoniae [2],> 64 µg/mL
same,MIC,Streptococcus pneumoniae [17],32 µg/mL
same,MIC50,Streptococcus pneumoniae [3],> 64 µg/mL
same,MIC90,Streptococcus pneumoniae [3],> 64 µg/mL
same,MIC,Streptococcus pneumoniae [18],32 µg/mL
same,MIC,Streptococcus pneumoniae [19],32 µg/mL
same,MIC,Streptococcus pneumoniae [20],32 µg/mL
same,MIC,Streptococcus pneumoniae [21],2 µg/mL
same,MIC,Streptococcus pneumoniae [22],> 64 µg/mL
same,MIC,Streptococcus pneumoniae [24],0.03 µg/mL
same,MIC,Streptococcus pneumoniae [25],> 64 µg/mL
same,MIC,Streptococcus pneumoniae [26],64 µg/mL
same,MIC,Streptococcus pneumoniae [27],64 µg/mL
same,MIC,Streptococcus pneumoniae [28],1 µg/mL
same,MIC,Streptococcus pneumoniae [29],> 64 µg/mL
same,MIC,Streptococcus pneumoniae [30],> 64 µg/mL
same,MIC,Streptococcus pneumoniae [31],> 64 µg/mL
same,MIC,Streptococcus pneumoniae [33],32 µg/mL
same,MIC50,Streptococcus pneumoniae [4],0.5 µg/mL
same,MIC90,Streptococcus pneumoniae [4],> 64 µg/mL
same,MIC,Streptococcus pneumoniae [34],32 µg/mL
same,MIC,Streptococcus pneumoniae [36],64 µg/mL
same,MIC,Streptococcus pneumoniae [37],16 µg/mL
same,MIC,Streptococcus pneumoniae [41],> 64 µg/mL
same,MIC,Streptococcus pneumoniae [42],> 64 µg/mL
same,MIC,Streptococcus pneumoniae [43],> 64 µg/mL
same,MIC,Streptococcus pneumoniae [44],> 64 µg/mL
same,MIC,Streptococcus pneumoniae [45],64 µg/mL
same,MIC,Streptococcus pneumoniae [46],> 64 µg/mL
same,MIC,Streptococcus pneumoniae [47],32 µg/mL
O=C(O)c1cn(C2CC2)c2cc(N3CCNCC3)c(F)cc2c1=O [CIPROFLOXACIN],MIC,Streptococcus pneumoniae [16],1 µg/mL
same,MIC,Streptococcus pneumoniae [17],32 µg/mL
same,MIC,Streptococcus pneumoniae [19],1 µg/mL
same,MIC,Streptococcus pneumoniae [20],1 µg/mL
same,MIC,Streptococcus pneumoniae [21],32 µg/mL
same,MIC,Streptococcus pneumoniae [23],> 32 µg/mL
same,MIC,Streptococcus pneumoniae [24],1 µg/mL
same,MIC,Streptococcus pneumoniae [28],32 µg/mL
same,MIC,Streptococcus pneumoniae [29],1 µg/mL
same,MIC,Streptococcus pneumoniae [31],1 µg/mL
same,MIC,Streptococcus pneumoniae [34],1 µg/mL
same,MIC,Streptococcus pneumoniae [35],1 µg/mL
same,MIC,Streptococcus pneumoniae [38],1 µg/mL
same,MIC,Streptococcus pneumoniae [39],16 µg/mL
same,MIC,Streptococcus pneumoniae [40],1 µg/mL
